Measurements published in the RNAGym collection of RNA variant scans (doi:10.1126/science.aae0568).
This sample holds only a part of the variants without activity.

B1: tRNA (parent)
chain: GUUCCGUUGGCGUAAUGGUAACGCGUCUCCCUCCUAAGGAGAAGACUGCGGGUUCGAGUCCCGUACGGAACG

Variants of: B1
Experiment: yeast fitness relative to wild type (ratio to wild type); higher = fitter; tRNA-Arg(CCU), competitive growth, 37 C, YPD
Method in brief: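 A pool of Saccharomyces cerevisiae strains, each with a tRNA-Arg(CCU) gene variant at the native genomic locus, was competed in YPD at 37°C for 24 hours across six parallel replicates. The variants had been chemically synthesised at a 3% per-site mutation rate over 69 sites, and gene amplicons before and after competition were read by 100-nucleotide paired-end sequencing. Darwinian fitness relative to wild type rested on changes in genotype frequencies. Genotypes required ≥ 100 starting reads, and estimates < 0.5 were set to 0.5.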

Row | Variant | yeast fitness
1 | G10A A20C G38A G41A | ≤ 0.5
2 | G9C G48A | 0.705
3 | G10A A20U A42G C60U U64A C66A G68A A69G | ≤ 0.5
4 | G9C U53C C60A | ≤ 0.5
5 | G9C C27G C29G A36C C61A | ≤ 0.5
6 | G9C U32A C55U A57U | ≤ 0.5
7 | G10A A20U A70C | 0.579
8 | G9C G38C | 0.546
9 | G10A C11A C22U C34G A43C G48C | 0.585
10 | G9C G10C C29G | ≤ 0.5
11 | G10A C24G U47C C62U | ≤ 0.5
12 | G9C U13A G25A A40C A57C C61U G67A | ≤ 0.5
13 | G10A C22U G56C A69U | ≤ 0.5
14 | G10A C30U G50A A70U | ≤ 0.5
15 | G9C C30G A36U C46A | 0.532
16 | G10A C29U G44C C60U | ≤ 0.5
17 | G10A C22G A37G G38A G51C U53G | ≤ 0.5
18 | G10A C11U C29A C34A G44A C66G | 0.545
19 | G10A C11A A15C C24A C34A C46G | 0.559
20 | G9C U16A C24U C30U | 0.533
21 | G10A A14U A43C A69C | ≤ 0.5
22 | G9C C27U U53A | 0.548
23 | G9C G23C | 0.573
24 | G9C C46A | 0.893

Row | Variant | yeast fitness
25 | G9C G67C | 0.746
26 | G9U U16G C66A | ≤ 0.5
27 | G9C C29G C34G | ≤ 0.5
28 | G9C G48C G58A A70U | 0.552
29 | G10A C30U G50A | 0.529
30 | G9C U16G U32C A37C | ≤ 0.5
31 | G9C G48A A69C | 0.627
32 | G10A | 0.705
33 | G9C G23A A40C G41A C55G | ≤ 0.5
34 | G9C U13C A69C | 0.564
35 | G9C C46U A65U A69U | ≤ 0.5
36 | G9C C27A C30U C33G | ≤ 0.5
37 | G10A C22G | 0.637
38 | G10A C22A | 0.717
39 | G10A A21U C31A G39C C62G G68A | ≤ 0.5
40 | G9C G17A C27U | ≤ 0.5
41 | G9C C24U C30G G51A C60U G67A | 0.543
42 | G10A C27A | 0.801
43 | G9C U28A | 0.708
44 | G10A A36U A43G C66A | ≤ 0.5
45 | G10A C30U C46A | 0.695
46 | G9C A70G | 0.615
47 | G10A A15C G25A U47C C66U | 0.558
48 | G10A A20G U26C G39A | ≤ 0.5

Row | Variant | yeast fitness
49 | G9C U13C C31G A57G | ≤ 0.5
50 | G9C U19C C31A C55U | 0.641
51 | G10A C11G G41C A45U | ≤ 0.5
52 | G10A C33U C49U | 0.663
53 | G9C C11A A15U C24G C33G G38C A43G C61G | ≤ 0.5
54 | G9C U13A G25A A40C G67C | ≤ 0.5
55 | G10A C11U A15G C30U C60G | ≤ 0.5
56 | G9C C30U U53C | ≤ 0.5
57 | G10A C31U A42G | ≤ 0.5
58 | G10A A14C C34U A42G | 0.65
59 | G9C G10C A69G A70G | ≤ 0.5
60 | G9C G23A A43U A57U | 0.561
61 | G10A A37C A57C | ≤ 0.5
62 | G9C U28C G44C | 0.619
63 | G10A C31A | 0.637
64 | G10A C31U | 0.662
65 | G10A A14U A20G U26G C31G C34G A42U A43C G50C | ≤ 0.5
66 | G9C C62U | 0.814
67 | G9C U35A A43U | ≤ 0.5
68 | G10A A21C C24A A65C | 0.521
69 | G9C C11A A15U C24G C33G G38C A43G C60U G63A | ≤ 0.5
70 | G9C U16G C66G | ≤ 0.5
71 | G9C C22G C61A G63A | ≤ 0.5
72 | G9C U16G C29A | ≤ 0.5

Row | Variant | yeast fitness
73 | G10A A36C A70U | ≤ 0.5
74 | G9C U19G | 0.502
75 | G10A C11U G58C A65U | ≤ 0.5
76 | G9C C61U C66G | ≤ 0.5
77 | G10A A37U G67C | 0.587
78 | G10A C11U A43U C60U | ≤ 0.5
79 | G10A A37G C49G | ≤ 0.5
80 | G9C U13C A20G C31G A57G | ≤ 0.5
81 | G9C G10C U47A | ≤ 0.5
82 | G10A C29G U53A G56C C62G A69C | ≤ 0.5
83 | G9C U13G U28C G41C A43C A45U C49G U53G A69C | 0.611
84 | G9C C31A | 0.685
85 | G10A C11A C29A C66U | ≤ 0.5
86 | G10A C31U G38C G63A G68C A69G | 0.578
87 | G10A C33U A65C | ≤ 0.5
88 | G9C U28C C30G C49G | ≤ 0.5
89 | G9C G39C G41A A43U | ≤ 0.5
90 | G9C C11U C24G C31U C34U C49U A69C | ≤ 0.5
91 | G9C G17C G39C A70U | ≤ 0.5
92 | G10A C31A C55U G63A | ≤ 0.5
93 | G9C G10C A36C G39C G48A | 0.512
94 | G10A A45G C46G U54G A70C | 0.532
95 | G9C C24U U26G G68U | ≤ 0.5
96 | G9C U16C C30U | 0.506

Row | Variant | yeast fitness
97 | G10A C22U G56C | 0.566
98 | G9C U32C A43C | ≤ 0.5
99 | G10A A45U U53G | ≤ 0.5
100 | G9C C27G C29G A36C | ≤ 0.5
101 | G10A A42C A43C | 0.612
102 | G10A C22G A37G G38A | ≤ 0.5
103 | G9C U16C G51C | ≤ 0.5
104 | G10A C11A A14G A15G | ≤ 0.5
105 | G10A A14U A20G U26G C31G C34G A42U A43C G50C A70C | ≤ 0.5
106 | G9C C30A U35C | ≤ 0.5
107 | G10A C30U C46A C66U | ≤ 0.5
108 | G9C C49A | 0.596
109 | G10A C30U G63A | 0.538
110 | G10A C24G A43G | ≤ 0.5
111 | G9C C34G G51A A70G | ≤ 0.5
112 | G10A C31U G38C G41A G63A G68C A69G | ≤ 0.5
113 | G9C C30G G38C G58C C66A | 0.535
114 | G10A C33U G50A | ≤ 0.5
115 | G9C C49U A65U | 0.52
116 | G9C U16G A70U | ≤ 0.5
117 | G10A A57C U59C | ≤ 0.5
118 | G10A C31U A65U | 0.566
119 | G10A C34G G44C U47C G52A U53C C61U | ≤ 0.5
120 | G10A A15C C49A C61U C62G | ≤ 0.5

Row | Variant | yeast fitness
121 | G10A A21U A42G | ≤ 0.5
122 | G10A C22U A45G | ≤ 0.5
123 | G9C U19C A69U | 0.656
124 | G9C G18C G44A | 0.526
125 | G10A C22U U47C | ≤ 0.5
126 | G9U A37U G50C C66U | ≤ 0.5
127 | G9C C30U A69U | ≤ 0.5
128 | G10A A21U U53A C66U | ≤ 0.5
129 | G10A A36U G38A A65C | ≤ 0.5
130 | G10A A20C C24U A57G C61U | ≤ 0.5
131 | G9C C29A C34U | ≤ 0.5
132 | G10A C27A C34U A57G | ≤ 0.5
133 | G9C U28A A40C U47C G52A | ≤ 0.5
134 | G10A C27U U28C C30A G48A G50A | 0.985
135 | G9C U19A A20G C29U A37U C62U G67A A70C | ≤ 0.5
136 | G9C G23C C29U A36C C49G | ≤ 0.5
137 | G9C U28A G50C U59A | 0.685
138 | G9C C66G | 0.547
139 | G10A A15G A42C | ≤ 0.5
140 | G10A A40G | 0.79
141 | G10A A40U | 0.683
142 | G10A C30U U47A G67C | ≤ 0.5
143 | G9C C30U C31G | 0.632
144 | G10A A43U | 0.781

Row | Variant | yeast fitness
145 | G10A C24A A45C A57U | 0.63
146 | G9C G50C | 0.514
147 | G10A C11A | 0.636
148 | G10A C11A A15C C24A C34A C46G G67C | ≤ 0.5
149 | G9C C46G C61G A65C | ≤ 0.5
150 | G9C U13C C55U A57C | ≤ 0.5
151 | G9C C11G C24U C31U U59G A70C | ≤ 0.5
152 | G10A C24G C62U | 0.54
153 | G9C C30A C46A G48C A70C | ≤ 0.5
154 | G10A A37U A45G C46G C55A | ≤ 0.5
155 | G9C C24A C62G | ≤ 0.5
156 | G9C U26G C55A | ≤ 0.5
157 | G10A A21C C24A A65C A69C | ≤ 0.5
158 | G10A C24G C34U | ≤ 0.5
159 | G9C G44C C61U | 0.584
160 | G9C U13C C31G A65U | ≤ 0.5
161 | G9U U16A A36C A37G G56C | ≤ 0.5
162 | G9U C27U C29A A69U | ≤ 0.5
163 | G10A C34G | ≤ 0.5
164 | G9C G10C | 0.68
165 | G10A A14G A36G | ≤ 0.5
166 | G9C C30U G48C | ≤ 0.5
167 | G10A C29U C31U G48C U54A | ≤ 0.5
